Screens from PubChem.
This is a sample that favours compounds with a hit; in the whole collection about 1% have one here.
MT stabilize HCS: stabilizes microtubules in HeLa cells | HeLa tubulin immunostaining HCS, 24 h; share of cells brighter than vehicle mean+2SD | % tubulin-high responders, % at 10 µM | 0.83% of 200,000 active;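 active = plate Z-score above 3 for both tubulin-high and condensed-nucleus cell shares, with cell loss under 80%, at 10 µM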;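 also: anti alpha tubulin signal scored within the nucleus-defined area of each cell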
ABCG2 block: human ABCG2 inhibition, ABCB1 as counter-screen. IgMXP3 cells, JC-1 efflux, flow cytometry. inhibition, % at 6.6 µM. 0.1% of 190,000 active. AID 1325;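 active = inhibition above 80%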;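 also: 0% = DMSO and 100% = nicardipine control wells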
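System: two drug-resistant human cell lines, ABCG2 and ABCB1; controls: nicardipine high and DMSO low controls; times: 10 min exposure at 25 °C with rotation, no wash; detection: flow cytometry of retained JC-1 fluorescence; read-out basis: percent efflux inhibition, scaled nicardipine 100% to DMSO 0%; doses: one concentration, 6.6 µM final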
ABCB1 inh: inhibitors of human ABCB1 transporter, ABCG2 counter-screen | P08183 | CCRF-Adr cells, JC-1 efflux, flow cytometry | inhibition, % at 6.6 µM | 0.067% of 190,000 active | AID 1326; in the data active = inhibition above about 40%;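 also: 0% = vehicle and 100% = reference inhibitor; higher value means more JC-1 retained so stronger ABCB1 efflux block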
Target sequence (P08183 whole entry, looked up): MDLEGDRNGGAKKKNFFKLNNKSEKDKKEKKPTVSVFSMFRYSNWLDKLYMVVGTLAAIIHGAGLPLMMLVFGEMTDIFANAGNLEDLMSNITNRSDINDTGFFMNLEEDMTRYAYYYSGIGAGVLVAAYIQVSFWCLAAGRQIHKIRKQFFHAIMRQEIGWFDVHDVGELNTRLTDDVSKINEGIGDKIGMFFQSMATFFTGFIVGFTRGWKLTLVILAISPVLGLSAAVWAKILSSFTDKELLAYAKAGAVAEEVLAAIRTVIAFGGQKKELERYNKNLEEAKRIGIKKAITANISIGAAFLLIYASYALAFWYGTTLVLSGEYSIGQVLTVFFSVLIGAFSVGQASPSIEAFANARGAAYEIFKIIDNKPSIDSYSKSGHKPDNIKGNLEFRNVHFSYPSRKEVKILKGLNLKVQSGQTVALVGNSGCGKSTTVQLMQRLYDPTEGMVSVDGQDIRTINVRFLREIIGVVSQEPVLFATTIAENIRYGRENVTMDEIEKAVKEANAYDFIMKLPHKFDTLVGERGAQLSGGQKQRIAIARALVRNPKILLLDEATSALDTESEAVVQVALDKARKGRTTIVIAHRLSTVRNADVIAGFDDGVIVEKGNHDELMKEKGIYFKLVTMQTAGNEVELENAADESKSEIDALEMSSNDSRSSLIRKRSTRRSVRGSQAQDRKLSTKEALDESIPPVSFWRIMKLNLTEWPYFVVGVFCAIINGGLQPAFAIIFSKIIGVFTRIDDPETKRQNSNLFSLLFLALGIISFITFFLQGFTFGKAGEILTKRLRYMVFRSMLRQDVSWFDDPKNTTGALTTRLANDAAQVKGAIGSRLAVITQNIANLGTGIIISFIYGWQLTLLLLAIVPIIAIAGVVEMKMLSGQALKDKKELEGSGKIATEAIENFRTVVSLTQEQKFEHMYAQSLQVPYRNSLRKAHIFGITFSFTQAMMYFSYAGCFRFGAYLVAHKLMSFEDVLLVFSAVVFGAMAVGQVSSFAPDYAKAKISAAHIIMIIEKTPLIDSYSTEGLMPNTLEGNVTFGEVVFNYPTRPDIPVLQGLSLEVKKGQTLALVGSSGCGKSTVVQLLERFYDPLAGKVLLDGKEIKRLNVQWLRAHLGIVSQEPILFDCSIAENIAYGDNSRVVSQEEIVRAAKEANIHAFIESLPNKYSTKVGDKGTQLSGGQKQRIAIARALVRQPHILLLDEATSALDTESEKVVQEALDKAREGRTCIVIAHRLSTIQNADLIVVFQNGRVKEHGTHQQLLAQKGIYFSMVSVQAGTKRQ
b-catenin transl: modulators of beta-catenin nuclear translocation; HeLa beta-catenin nuclear translocation, immunofluorescence imaging; nuclear translocation activity, % at 5 µM; 0.3% of 190,000 active; AID 1665;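 active = nuclear translocation activity above 50% at 5 µM, with a well cell count of 50 or more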;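 also: per-cell ratio of nuclear to cytoplasmic median beta-catenin stain intensity; plate controls were DMSO negative control for no effect and GSK-3 inhibitor IX positive control for full effect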
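Test system: human HeLa cell line; Doses: 5 µM primary, 0.02–20 µM confirmation; Incubation: 24 h compound exposure, 37°C; Detection: beta-catenin immunofluorescence imaging with DAPI; Read-out: beta-catenin nuclear/cytoplasmic ratio, % activation.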
PKD1 kinase inh: PKD1 (human) kinase inhibition; PKD1 kinase fluorescence polarization assay; inhibition, % (concentration not given with the values); 0.056% of 200,000 active; in the data active = inhibition above about 50%
Numbers without * were called inactive; x = no result shown.

SMILES	MT stabilize HCS	ABCG2 block	ABCB1 inh	b-catenin transl	PKD1 kinase inh
O=C(c1ccc(N2CCCCCC2)c([N+](=O)[O-])c1)N1CCc2ccccc21	1	4	2	4	-17
Cc1nc(NCCCn2ccnc2)c2ccccc2n1	2	-1	0	-2	-5
COc1ccc(S(=O)(=O)N(C)CC(=O)N2CCC(C(N)=O)CC2)cc1Cl	2	1	0	-1	2
COc1ccc2cc(-c3[nH]ncc3CN3CCCC3c3nonc3C)ccc2c1 (configuration not stated)	11*	4	1	2	2
Cc1cc(NC(=O)CSc2nc(-c3ccco3)cc(C(F)(F)F)n2)no1	39*	0	0	4	0
O=C(Nc1ccccc1)c1cc(N2CCOCC2)nc2ccccc12	2	2	1	0	0
O=C(CC1C(=O)NCCN1Cc1ccoc1)NCCCn1ncc2ccccc21 (configuration not stated)	2	6	1	-2	-3
CC(C)(C)NC(=O)c1ccc(NC(=O)CSc2ccccc2)cc1	3	1	0	1	-3
CCOc1nc2ccccc2nc1C	3	1	0	0	-10
Cc1ccc(C(=O)/C=C/c2ccccc2[N+](=O)[O-])cc1	2	17	3	0	-3
Cc1nn(-c2ccccc2)c(N)c1N=Nc1cccnc1	2	12	1	-2	-2
COc1ccc(-[n+]2c(C)cc(/C=C3\Sc4ccccc4N3C)cc2C)cc1	24	6	-1	12	-12
N#Cc1c(NC(=O)c2ccccc2)sc2c1CCC2	33*	1	0	x	-2
O=C(N/N=C/c1ccc(Cl)cc1)c1sccc1OCc1ccc(F)cc1	19*	6	2	0	-2
NC(N)=N/N=C/c1ccc(OS(=O)(=O)c2ccccc2)cc1	9.2*	-2	-1	24	0
C=CCOC(=O)C1=C(C)NC(SC)=C(C#N)C1c1cccs1 (configuration not stated)	38*	2	0	39	2
Cc1cc(/C=C(\C#N)C(=O)Nc2ccccc2)c(C)n1-c1ccc(C(=O)O)cc1	x	x	x	1	x
COc1ccc(NC(=O)/C(C#N)=C\c2cc(C)n(-c3ccc4c(c3)OCO4)c2C)cc1	24*	1	2	x	-7
Cc1ccc(NC(=O)C(=O)NCCOc2ccccc2Cl)cc1	4	3	0	-2	3
COc1ccc2[nH]c(=O)c(CN(Cc3ccco3)C(=O)c3ccccc3)cc2c1	4	8	2	-7	13
CCC(=O)Nc1ccc(NC(=O)CSc2nc3cc4c(cc3cc2C)CCC4)cc1	2	0	0	-4	3
COc1ccc2nc(C)cc(SCC(=O)N/N=C/c3ccc(O)c(O)c3)c2c1	4	-1	-1	-2	0
N#Cc1c(NC(=O)c2cccnc2)sc2c1CCC2	1	1	0	x	-8
COc1cccc(-c2csc(N3CCN(CC(=O)NNC(=O)c4ccco4)CC3)n2)c1	3	11	1	-1	-10
Cc1cc(C)c2c(N)c3cccc(C)c3nc2n1	13*	1	0	-3	-10
SMILES	MT stabilize HCS	ABCG2 block	ABCB1 inh	b-catenin transl	PKD1 kinase inh
C=CCOC(=O)C1=C(C)NC(SCC(=O)Nc2nccs2)=C(C#N)C1c1cccs1 (configuration not stated)	3	11	1	-1	7
COc1cccc2c(SCC(=O)N/N=C/c3ccc(O)c(O)c3)cc(C)nc12	10*	1	0	-5	0
Cc1ccc(CNC(=O)C(=O)NCC(c2ccco2)N2CCOCC2)cc1 (configuration not stated)	2	-3	0	-4	-15
CC1=CC2=NC(=O)/C(=C\c3ccc(-c4cccc(Cl)c4)o3)C(=N)N2O1	20*	-16	-1	119*	-5
CCOC(=O)c1[nH]c2c(c1-c1ccccc1)C(=O)CC(c1ccccc1)C2 (configuration not stated)	4	10	1	1	8
CCOc1ccccc1NC(=O)Cn1nnc(C(=O)NCc2ccco2)c1N	25*	2	0	x	-5
O=C1c2ccccc2-c2onc3ccc(NCCCn4ccnc4)c1c23	4	0	3	14	94*
COc1cc(NS(=O)(=O)c2ccc(OC)c(C)c2C)c(OC)cc1Cl	39*	2	1	81*	-3
CCOC(=O)N/N=C/c1c(C)nn(-c2cccc(C(F)(F)F)c2)c1Cl	24*	11	2	13	-3
O=C(Nc1ccc(Cl)cc1)NN1CC(=O)N(c2cccc(C(F)(F)F)c2)CC1=O	x	x	x	0	x
O=C(/C=C/c1cccs1)Nc1cccc(NC(=O)/C=C/c2cccs2)n1	3	-6	0	3	6
COc1ccc(/C=C/C(=O)NC(=S)NNC(=O)c2ccco2)cc1	33*	0	-1	-2	1
CCOCCCNC(=O)c1cc2sc(Cl)cc2n1CC	14*	2	0	x	-5
COc1ccc(-c2oc(NC(=O)CSc3ncn[nH]3)c(C#N)c2-c2ccc(OC)cc2)cc1	47*	-5	-4	0	0
O=C(COc1ccccc1-c1ccccc1)N/N=C/c1cccc2ccccc12	8	5	1	112*	1
Cc1cccc(NC(=O)c2cc3cc([N+](=O)[O-])ccc3s2)n1	3	0	0	0	-8
COc1ccc(C(=O)c2cc([N+](=O)[O-])ccc2N2CCOCC2)cc1	7	1	0	57*	-7
Clc1ccccc1-c1ccc(/C=N/Nc2nncc(-c3ccccc3)n2)o1	4	-1	0	-3	-4
CNc1ccc(Br)cc(C(=O)/C=C/c2cccc(Cl)c2Cl)c1=O	9.9*	3	2	1	-12
COc1cc(C2CC(=O)C3=C(C2)Nc2ncnn2C3c2cccs2)cc(OC)c1OC (configuration not stated)	x	x	x	0	x
COC(=O)c1nnn(-c2nonc2N)c1CN1CCc2ccccc21	36*	11	1	0	2
O=C(Nc1ccc(Cl)cn1)c1ccccc1[N+](=O)[O-]	23*	6	0	1	-5
COc1ccc(Cl)cc1N1Cc2ccccc2C1	1	1	0	1	0
CCN(CC)c1ccc(/C=C(/C#N)c2nc3ccccc3[nH]2)c(OC(C)C)c1	60*	28	16	x	-3
COC(=O)C1CC(=O)c2sccc2C1 (configuration not stated)	2	6	0	2	8
COc1ccc(C2=Nn3c(nnc3-c3ccncc3)SC2)cc1	1	4	1	x	-1
